Compound activity as filed in PubChem BioAssay.
UHRF1 binding = human UHRF1 methylated DNA binding inhibitors | UHRF1 binding to methylated oligo, TR-FRET | AID 687016 | 370,000 tested, 0.75% active | inhibition, % at 4.4 µM; in the data active = inhibition above about 21%;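 also: UHRF1 SRA domain binding a hemimethylated CpG hairpin DNA probe; 0% = median of test compound wells and 100% = reference inhibitor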
Rin1-Abl PPI inh = human Rin1-Abl interaction inhibition; AID 588664; TR-FRET Rin1/Abl binding, biochemical; P00519+Q13671; inhibition, % at 7.35 µM; 360,000 tested, 0.4% active; in the data active = inhibition above about 5%, passing the limit was not always enough
MBD2 inh = blocks human MBD2 binding to methylated DNA | Q9UBB5 | TR-FRET, MBD2 binding to methylated oligonucleotide | inhibition, % at 4.4 µM | 370,000 tested, 0.31% active | AID 686964; in the data active = inhibition above about 13%
ABHD5-PLIN5 inh = ABHD5-PLIN5 protein interaction inhibition; inhibition, % at 4 µM; Q00G26+Q8WTS1; Split G. princeps luciferase complementation, luminescence, 4 h; 360,000 tested, 0.78% active;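 active = inhibition above the mean inhibition across every tested compound plus 3 SD, cut at about 22% in these data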;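 also: 0% = DMSO only wells and the 100% control is not disclosed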
Beta2AR agonist = agonists of human beta-2 adrenergic receptor inducing internalization; P07550; 340,000 tested, 0.43% active; response, % (no concentration beside the values); Am2.2-beta2AR cells, FAP receptor internalization, flow cytometry;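 active = response above a set limit, near 3 SD of response in nonfluorescent compounds, cut at about 42% in these data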
Arrestin-AP2 inh = inhibitors of human beta-arrestin and AP2 interaction; FITC-arrestin peptide / GST-AP2 beads, flow cytometry; AP2 beta2 appendage carries R879A mutation; AID 504490; 340,000 tested, 0.31% active; inhibition, % at 10 µM;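 active = inhibition above a set limit, near 3 SD of compounds lacking own fluorescence, cut at about 54% in these data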;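 also: plate controls were DMSO wells for no effect and 5 µM unlabelled arrestin peptide for full effect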
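Material – AP2 appendage R879A on GSH beads · Buffer or medium – PBS with 0.05% Tween 20 and 0.1% BSA · Probe or stimulus – fluorescein-tagged arrestin peptide at 50 nM final · Incubation – compound with beads 12 min RT, then probe 1 h RT · Detection – high-throughput flow cytometry of beads, ex 488, em 535 nm · Evaluation – percent response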
Arr-AP2 CP1 = inhibitors of human beta-arrestin and AP2 interaction | 1,300 tested, 2% active | AID 504908 | GST-AP2 beads, FITC arrestin peptide binding, flow cytometry; GST-fused beta2-adaptin appendage, R879A mutant | shares compounds with Arrestin-AP2 inh | inhibition, % at 10 µM;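 active = inhibition above a set limit, roughly 3 SD of non-fluorescent compound noise, cut at about 38% in these data; inactive = inhibition at or below that limit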;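 also: loss of bead fluorescence from 50 nM FITC arrestin peptide bound to appendage; 0% = negative control wells and 100% = excess unlabelled arrestin peptide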
Target sequence (P63010 whole entry, looked up, the tested form may be a part, one chain of several): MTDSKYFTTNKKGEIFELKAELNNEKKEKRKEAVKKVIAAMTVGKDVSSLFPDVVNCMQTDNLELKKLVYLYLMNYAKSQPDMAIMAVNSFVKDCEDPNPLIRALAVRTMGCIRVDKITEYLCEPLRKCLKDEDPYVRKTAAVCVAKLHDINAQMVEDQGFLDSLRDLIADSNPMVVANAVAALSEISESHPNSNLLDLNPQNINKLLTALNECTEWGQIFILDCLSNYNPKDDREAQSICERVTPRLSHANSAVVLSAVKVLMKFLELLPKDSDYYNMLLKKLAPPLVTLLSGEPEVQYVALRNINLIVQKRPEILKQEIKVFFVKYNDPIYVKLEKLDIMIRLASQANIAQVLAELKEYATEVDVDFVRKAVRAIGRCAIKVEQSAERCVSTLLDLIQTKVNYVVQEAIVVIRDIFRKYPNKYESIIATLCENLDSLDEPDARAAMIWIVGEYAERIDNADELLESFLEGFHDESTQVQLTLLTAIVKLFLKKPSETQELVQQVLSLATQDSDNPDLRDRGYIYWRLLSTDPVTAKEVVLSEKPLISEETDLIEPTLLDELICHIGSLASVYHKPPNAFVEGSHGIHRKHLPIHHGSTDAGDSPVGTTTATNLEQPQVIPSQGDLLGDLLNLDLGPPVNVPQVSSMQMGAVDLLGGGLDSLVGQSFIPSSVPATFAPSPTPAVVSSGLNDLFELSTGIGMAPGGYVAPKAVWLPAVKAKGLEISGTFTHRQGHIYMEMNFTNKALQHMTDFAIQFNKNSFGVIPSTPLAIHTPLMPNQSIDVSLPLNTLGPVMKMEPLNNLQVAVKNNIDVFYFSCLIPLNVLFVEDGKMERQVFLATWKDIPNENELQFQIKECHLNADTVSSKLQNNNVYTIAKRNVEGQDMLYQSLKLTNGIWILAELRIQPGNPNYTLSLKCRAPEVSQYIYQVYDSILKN
GST GSH counter = GST-GSH bead binding interference, counter-screen; inhibition, % at 10 µM; AID 588338; 1,300 tested, 2% active; GST-fluorescein binding to GSH beads, fluorescence; shares compounds with Arrestin-AP2 inh;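 active = inhibition above 50%, about 3 SD of the inhibition seen with non-fluorescent compounds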;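 also: fluorescein maleimide labelled GST captured on 4 micron glutathione beads; higher means more loss of bead fluorescence from quenching or blocked binding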
* hit, by the source's call; x = no result given. In the library only some 2.5% were active in any assay of this set; here they are far more common.

SMILES	UHRF1 binding	Rin1-Abl PPI inh	MBD2 inh	ABHD5-PLIN5 inh	Beta2AR agonist	Arrestin-AP2 inh	Arr-AP2 CP1	GST GSH counter
COc1cccc(C(=O)NC2CC3CCCC(C2)N3CC(=O)Nc2ccc(N(C)C)cc2)c1 (stereo not drawn)	-1	1	-10	-3	4	14	x	x
C=CCN1C(=O)[C@@H](CC(=O)N2CCOCC2)[C@]2(C(=O)OCC)CCCCC/C=C/12	5	x	-2	x	x	x	x	x
COc1cc2c(cc1OC)CN(C(=S)Nc1ccc(OC(F)F)cc1)CC2	1	1	-4	2	-1	56*	0	-3
CCn1nc(NC(=O)CC(C)C)c2cc3cccc(C)c3nc21	6	1	4	7	9	55*	8	3
COc1ccc(/C=N/Nc2ccc([N+](=O)[O-])cc2S(=O)(=O)N2CCN(C)CC2)cc1	1	-3	-2	6	3	102*	18	-4
O=C1C=C(c2ccc(O)cc2)C[C@@H](c2ccc3c(c2)OCO3)C1	17	4	5	6	-1	6	x	x
O=S(=O)(CC1NCc2ccccc21)NC1CCCC1 (stereo not drawn)	-4	x	3	x	x	x	x	x
Cc1ccc(S(=O)(=O)Nc2cc(Cl)c(O)cc2C)cc1	-4	0	-1	3	-5	58*	4	-4
COC(=O)c1c(NC(=O)Cc2cccs2)sc2c1CCC(C)C2 (stereo not drawn)	1	0	5	-6	2	25	x	x
NC(=O)c1ccc(O)c2ncccc12	1	x	5	x	x	x	x	x
O=C(Nc1cccc(OCC(=O)N2CCOCC2)c1)c1cccc(Cl)c1	-2	2	-2	-3	18	24	x	x
O=C(Nc1ccn(CCCNCCN2CCOCC2)c(=O)n1)OCc1ccccc1	0	0	2	6	-8	1	x	x
CC1CN(C(=O)COc2ccc3ccccc3c2Br)CC(C)O1 (stereo not drawn)	-1	1	-3	5	-6	67*	1	-13
Cc1ccc(C)c(N2CCN(c3ccncc3N)CC2)c1	2	1	-3	1	4	55*	-3	-7
C=CCN1/C(=C(\C#N)C2=NS(=O)(=O)c3ccccc32)N(C)c2ccccc21	2	-1	2	1	-8	55*	8	-4
CC(C)c1nc2sc3c(NCc4ccco4)ncnc3c2c2c1COC(C)(C)C2	6	0	7	6	7	101*	6	-2
CN(C)c1oc(COc2ccc(F)cc2)nc1C#N	1	-2	-4	1	2	55*	0	4
COc1ccc(CNC(=O)O[C@H]2CC[C@@]34CCCN3C(=O)CCC[C@H]4C2)cc1OC	1	x	-2	x	x	x	x	x
CC(=O)N1CCN(C(=O)c2cccc(S(=O)(=O)N3CCN(c4ccccc4)CC3)c2)CC1	-3	1	3	0	-1	0	x	x
CCOc1ccc(CCNC(=O)c2cc3sccc3n2CC)cc1OC	0	x	-3	x	x	x	x	x
O=C(Cc1ccc(NC(=O)C2CCN(C(=O)C3CCC3)CC2)cc1)Nc1cccc(C(=O)N2CCCCC2)c1	-1	2	3	9	-3	60*	5	-12
COc1ccc(OC)c(CN2CCN(C(=O)CCC(=O)c3cccs3)CC2)c1	-2	3	-1	2	4	55*	0	0
CCOc1ccc(-c2csc(NC(=O)CSCC(=O)O)n2)c2ccccc12	-5	7	-4	-11	-1	62*	7	0
CC1CN(S(=O)(=O)c2ccc(C(=O)Nc3nc(-c4cc5ccccc5o4)cs3)cc2)CC(C)O1 (stereo not drawn)	1	-4	0	-3	3	107*	-6	-2
C=CCNC(=O)CN(C(=O)Cc1ccc(Cl)nc1)c1cccc(Br)c1	-3	x	-2	x	x	x	x	x
SMILES	UHRF1 binding	Rin1-Abl PPI inh	MBD2 inh	ABHD5-PLIN5 inh	Beta2AR agonist	Arrestin-AP2 inh	Arr-AP2 CP1	GST GSH counter
COC(=O)[C@]12C[C@H](CC(=O)NCC34CC5CC(CC(C5)C3)C4)C(=O)N(Cc3ccco3)C1=C[C@H](C(C)(C)C)O[C@@H]2C	0	x	5	x	x	x	x	x
O=C(c1cccs1)N1CC[C@H]2[C@H](CCCN2Cc2cc(F)cc(F)c2)C1	0	x	-1	x	x	x	x	x
CC(C)CN1C(=O)[C@@]2(CC(=O)N(C)C2c2ccccc2)c2cc(-n3cc(CN(C)C)nn3)ccc21 (stereo partly drawn)	8	x	2	x	x	x	x	x
Cc1cc(NC(=O)c2ccccc2F)n(-c2nc3ccccc3[nH]2)n1	-1	-3	10	3	1	20	4	-7
Cc1cccc(C(=O)N[C@@H]2CC[C@@]34CCCN3C(=O)CCC[C@H]4[C@H]2C)c1	1	x	6	x	x	x	x	x
Oc1c(C(Nc2cccc(C(F)(F)F)c2)c2cccnc2)ccc2cccnc12 (stereo not drawn)	-4	4	-2	9	17	2	x	x
CCOc1cc(/C=C2\SC(N)=NC2=O)ccc1O	1	-3	-5	11	11	61*	-6	-1
CCN(c1ccccc1)S(=O)(=O)c1cc(C(=O)NCC(c2ccco2)N2CCCCC2)ccc1C (stereo not drawn)	-2	0	4	10	-5	41	x	x
COc1cc(C(=O)NC2CCCCN(Cc3ccc(Cl)cc3)C2=O)cc(OC)c1OC (stereo not drawn)	2	x	4	x	x	x	x	x
Cc1ccc(C2Nc3cccc4cccc(c34)N2)s1	-3	-1	-3	4	2	87*	9	10
COc1ccc(S[C@]2(C(=O)NCCCN(C)C)CC(=O)N[C@@H]2c2ccc(OC)cc2)cc1	-2	x	-2	x	x	x	x	x
COC(=O)c1cc(OC)c(OC)cc1NC(=S)N1CCCC1	-2	-1	-2	3	2	56*	2	-5
OC(c1ccccc1)(c1ccccc1)C1CCN(CCCNc2ccccc2F)CC1	0	x	1	x	x	x	x	x
COC(=O)c1c(NC(=O)CN2C(=O)NC3(CCc4ccccc4C3)C2=O)sc2c1CCCCC2 (stereo not drawn)	-10	-3	-1	-12	-3	106*	7	2
COC(=O)[C@]12C[C@H](CC(=O)NCCCN3CCCC3=O)C(=O)N(CCC3=CCCCC3)C1=C[C@H](C(C)C)O[C@@H]2C1CC1	-2	x	-2	x	x	x	x	x
O=C1N(c2ccccc2)C(c2ccccc2)N2CCCN12 (stereo not drawn)	-2	0	0	5	4	41	x	x
